This passage reports outcome and inhibition results from PubChem BioAssay AID492951 (Molecular Libraries Program, Specialized Chemistry Center, …, 2010).

Values without a mark were called inactive. Activity calls are given as the source filed them.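 Rule for the calls: active = inhibition above 10%; inactive = the rest.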

This experiment deals with Hexokinase-4 (Homo sapiens) (UniProt P35557). Kind of experiment: human glucokinase inhibition, counter-screen for TbHK1 inhibitor project, biochemical, recombinant hGlck (AID 492951). To be noted: G6PDH-coupled NADH absorbance 340 nm, at 10 µM; hits give high values. An outline of the steps: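 Test system: recombinant human glucokinase, G6PDH-coupled; Medium: pH 7.9 TEA buffer, MgCl2, NAD+; Also added: 20 mM glucose as reaction starter, plus 1 mM ATP; Compound dosing: single final test compound dose of 10 µM; Schedule: 10 min preincubation at room temperature; Measured by: NADH formation by absorbance at 340 nm; Repeats: triplicate.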
Chain of Hexokinase-4 (Homo sapiens) (P35557 whole entry, looked up): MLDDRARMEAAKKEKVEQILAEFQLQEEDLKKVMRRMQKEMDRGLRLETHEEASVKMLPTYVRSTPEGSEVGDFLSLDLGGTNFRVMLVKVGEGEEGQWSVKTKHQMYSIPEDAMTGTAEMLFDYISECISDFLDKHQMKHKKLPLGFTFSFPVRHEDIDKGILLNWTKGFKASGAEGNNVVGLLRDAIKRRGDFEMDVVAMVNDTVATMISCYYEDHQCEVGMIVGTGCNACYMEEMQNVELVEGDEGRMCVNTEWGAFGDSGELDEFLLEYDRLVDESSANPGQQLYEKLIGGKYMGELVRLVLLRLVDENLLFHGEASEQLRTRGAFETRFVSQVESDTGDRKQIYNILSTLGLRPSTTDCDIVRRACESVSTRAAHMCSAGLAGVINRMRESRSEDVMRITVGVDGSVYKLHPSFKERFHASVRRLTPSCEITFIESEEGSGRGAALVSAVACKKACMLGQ
As for `COc1cccc(CC(=O)Nc2cc(Cl)ccc2C(=O)O)c1`, the outcome was inactive. In the case of `O=c1c2ccccc2sn1-c1ccccc1F`, the inhibition was 28.9% (active). Take `O=C(Nc1cc(Cl)ccc1C(=O)O)c1ccc2c(c1)CCC2`: the inhibition was 12.2% (active). With `CC(C)Cc1ccc(C(=O)Nc2cc(Cl)ccc2C(=O)O)cc1`, the inhibition was 19.5% (active). Take `CCc1ccc(C(=O)Nc2cc(Br)ccc2C(=O)O)cc1`: the result was inactive. Same read-out and setting: the result for `CC(C)(C)c1ccc(C(=O)Nc2cc(Cl)c(Cl)cc2C(=O)O)cc1` reads “inactive”. In the case of `Cn1sc(=O)c2ccccc21`, the inhibition was 56.2% (active). Still for that read-out and setting: the result for `COc1ccc(NC(=O)Nc2ccccc2C(=O)O)cc1` reads 5.1%. Turning to `CN(C)c1ccc(NC(=O)Cn2sc3ccccc3c2=O)cc1`, the inhibition is 14.1% (active). As to `COC(=O)c1ccc(Cl)cc1NC(=O)c1ccc(Cl)cc1`, the outcome was inactive. Consider `COc1cccc(C(=O)Nc2cc(Cl)ccc2C(=O)O)c1`, for which the result was inactive. Still for that read-out and setting: the result for `CCc1ccc(C(=O)Nc2cc(Cl)ccc2C(=O)O)cc1` reads “inactive”. Consider `O=C(Nc1cc(Cl)ccc1C(=O)O)c1ccc(Cc2ccccc2)cc1`, for which the result was inactive.

As to `O=C(Cn1sc2ccccc2c1=O)Nc1ccc(Br)cc1`, the inhibition was 33.8% (active).

`O=c1c2cc(N3CCOCC3)ccc2sn1-c1ccccc1`: the outcome was inactive. With `Cc1ccc(-n2sc3ccccc3c2=O)cc1`, the inhibition was 26.1% (active).

For `O=c1c2cc(F)ccc2sn1-c1ccccc1Cl`, the inhibition is 14.4% (active). Take `O=C(Nc1cc(Cl)ccc1C(=O)O)c1ccc(Cl)cc1`: the result was inactive. As to `O=c1c2ccccc2sn1-c1ccc(Cl)cc1Cl`, the inhibition is 65.6% (active). As for `COc1ccc(N2C(=O)c3ccc(Cl)cc3C2=O)cc1`, the outcome was inactive.

For `COC(=O)c1ccc(Cl)cc1NC(=O)c1ccc(OC)cc1`, the inhibition is 18.2% (active).

`O=c1c2cc(F)c(F)cc2sn1-c1ccccc1`: the inhibition is 16.9% (active). As to `O=C(Cn1sc2ccccc2c1=O)Nc1ccccc1C(F)(F)F`, the inhibition was 11.1% (active). Same read-out and setting: the result for `COc1ccc(C(=O)Nc2c(C(=O)O)ccc(Cl)c2Cl)cc1` reads 10.6%. For `COc1ccc(C(=O)NC(CC(=O)O)c2ccc(Cl)cc2)cc1` (stereo not drawn), the outcome was inactive. As for `COc1ccc(C(=O)N(C)c2cc(Cl)ccc2C(=O)O)cc1`, the inhibition was 6.7%. For `CC(C)(C)c1ccc(C(=O)N2CCC(=O)c3ccc(Cl)cc32)cc1`, the outcome was inactive. On the same count and under the same terms, the entry for `Cn1sc2ccccc2c1=O` is “inactive”. Turning to `COc1ccc(C(=O)Nc2cc(F)ccc2C(=O)O)cc1`, the result was inactive. For `COc1ccc(NC(=O)c2ccccc2C(=O)O)cc1`, the inhibition is 0.9%. For the compound `O=C1c2cc(Br)ccc2S(=O)N1c1ccccc1` (stereo not drawn), the outcome was inactive. As for `O=C(Cn1sc2ccccc2c1=O)Nc1ccccc1Br`, the inhibition is 9%. Regarding `Cc1ccccc1N1Cc2ccccc2C1=O`, the result was inactive. Turning to `COc1ccc(C(=O)Nc2ccc(Cl)cc2C(=O)O)cc1`, the outcome was inactive. As to `O=c1cc(-c2ccccc2)sn1-c1ccccc1`, the outcome was inactive. As for `O=C(O)c1ccc(Cl)cc1NC(=O)N1CCOCC1`, the outcome was inactive. `O=C(Cn1sc2ccccc2c1=O)N1CCOCC1`: the result was inactive.

Regarding `O=C(Cn1sc2ccccc2c1=O)Nc1cccc(Br)c1`, the inhibition is 22.2% (active).
